Myeloid diff MLP – compounds promoting myeloid differentiation; 360,000 compounds, 1% hits; AID 624256; calls only at 10 µM; ER-HoxA9 myeloid progenitors, lysozyme-GFP differentiation, flow cytometry;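 active = normalized GFP-positive differentiation at or above the plate's own cutoff, the solvent-only control mean plus 3 SD; inconclusive = no clear call, values can overlap the other calls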;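 note: cells exposed to compound for four days before flow analysis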
Rpn11 inh – inhibitors of human proteasome Rpn11; O00487; human 26S proteasome, Ub4-pepOG fluorescence polarization; 20S core pre-blocked with epoxomicin; inhibition, % at 20 µM; 360,000 compounds, 0.59% hits; AID 588493;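 active = inhibition at 20 µM, scaled to each plate's controls, above about 33%, limit read from the data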
CSN inh – blocks human CSN-mediated cullin deneddylation. inhibition, % at 12.5 µM. 360,000 compounds, 0.38% hits. AID 651999. Q92905. Purified CSN, SCF-Nedd8-OG deneddylation, fluorescence polarization;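 active = pattern-corrected inhibition above about 35%, with an unprinted fluorescence ratio check between 0.5 and 1.5, limit read from the data, passing the limit was not always enough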;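 note: 0% = enzyme with substrate and 100% = substrate without enzyme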
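Assay system: purified human Csn5 enzyme expressed in HEK293T cells; Input: 0.24 nM Csn5 enzyme, final concentration; Reagent: 10 nM SCFSkp2-Nedd8OG; Compound dosing: 12.5 µM single point; Times: reaction 90 min, room temperature; Technique: fluorescence polarization readout.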
TPT1 inh – C. albicans TPT1 enzyme inhibition; recombinant caTPT1, FP RNA substrate dephosphorylation; inhibition, % at 5 µM; 300,000 compounds, 0.81% hits;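 active = inhibition above the mean of all tested compounds plus 3 SD, set per screening campaign, cut at about 24% in these data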;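 note: plate controls were DMSO alone for no effect and ferristatin control at 100 nM for full effect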
HNF4A DNA FP – change in binding of human HNF4 alpha to DNA | AID 1224865 | 360,000 compounds, 0.3% hits | activity change, % at 10 µM | HNF4a-FITC DNA binding, fluorescence polarization, 1 h; in the data active = activity change above about 30%, passing the limit was not always enough
Target sequence (P41235 whole entry, looked up): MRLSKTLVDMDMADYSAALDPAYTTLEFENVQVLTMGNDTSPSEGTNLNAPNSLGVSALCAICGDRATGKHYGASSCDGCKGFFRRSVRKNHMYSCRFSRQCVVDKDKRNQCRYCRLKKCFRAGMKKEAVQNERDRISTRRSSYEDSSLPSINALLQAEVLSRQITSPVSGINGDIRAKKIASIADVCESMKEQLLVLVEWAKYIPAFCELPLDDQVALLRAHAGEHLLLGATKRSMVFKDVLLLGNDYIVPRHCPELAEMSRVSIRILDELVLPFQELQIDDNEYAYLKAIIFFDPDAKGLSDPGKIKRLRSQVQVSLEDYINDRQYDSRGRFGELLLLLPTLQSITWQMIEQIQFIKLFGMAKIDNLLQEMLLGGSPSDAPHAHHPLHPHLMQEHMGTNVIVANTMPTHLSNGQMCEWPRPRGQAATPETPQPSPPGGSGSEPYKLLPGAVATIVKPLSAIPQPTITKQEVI
Rpn11 confirm – confirmation of human proteasome Rpn11 inhibitors. inhibition, % at 20 µM. shares compounds with Rpn11 inh. purified human 26S proteasome, Ub4-pepOG fluorescence polarization; proteasome pretreated with epoxomicin. 1,900 compounds, 29% hits
MMP-2 inh – blocks human MMP-2, flagging nonselective RPN11 hits; 1,900 compounds, 4% hits; shares compounds with Rpn11 inh; recombinant MMP-2, FRET peptide cleavage fluorescence; inhibition, % at 20 µM; AID 602330;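 note: human MMP-2 activated beforehand with APMA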
Thrombin inh – blocks bovine thrombin, flagging nonselective RPN11 hits. shares compounds with Rpn11 inh. bovine thrombin cleavage of Ub4-pepOG, fluorescence polarization. inhibition, % at 20 µM. 1,900 compounds, 13% hits;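 active = mean inhibition at least 40% at 20 µM, or signal 3 deviations below plate average, so some actives read negative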;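 note: plate controls were thrombin with DMSO for no effect and buffer wells lacking thrombin for full effect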
Active calls of the source: *; i = inactive; ? = inconclusive; · = no result given; + = active, no number. In the library only some 2.3% were active in any assay of this set; here they are far more common. Cut-off read from the data, not from the text of the source, unless noted: active = inhibition above about 40%; inactive = the rest.

SMILES	Myeloid diff MLP	Rpn11 inh	CSN inh	TPT1 inh	HNF4A DNA FP	Rpn11 confirm	MMP-2 inh	Thrombin inh
O=C(Cc1cccc2ccccc12)Nc1ccc(-c2cc3ccccc3oc2=O)cc1	i	43*	0	2	4	10	-9	-7
CCOc1ccc(N2C(=O)/C(=C\c3ccc(O)c(OC)c3)S(=O)(=O)C2c2cccc([N+](=O)[O-])c2)cc1 (stereo not drawn)	i	57*	18	-2	6	14	5	-1
COc1ccc(Cn2nnnc2C(c2cccs2)N2CCN(c3ccc([N+](=O)[O-])cc3)CC2)cc1 (stereo not drawn)	i	89*	-4	-4	3	-13	-27	4
CC(=O)OCC1OC(n2c(-c3ccc(Cl)cc3)ccc(C#N)c2=S)C(OC(C)=O)C(OC(C)=O)C1OC(C)=O (stereo not drawn)	·	44*	12	·	21	17	-38	8
CC(C)(C)n1nnnc1CN1CCN2CCCC2C1 (stereo not drawn)	i	-2	7	0	-3	·	·	·
Cc1cccc(Nc2nn3c(=O)c4ccccc4nc3s2)c1	i	126*	31	1	75*	46*	37	-19
Oc1c(CN2CCCCC2)cc(COCc2ccccc2)c2cccnc12	?	76*	4	-2	-2	39	30	-11
COC(=O)c1ccccc1NC(=O)CN1CCN(Cc2ccccc2)CC1	i	37*	-1	6	-28	-24	6	-26
OC[C@@H]1CN(Cc2ccc(F)cc2)C[C@H](n2cnc3c(N4CCCC4)ncnc32)O1	i	-6	0	·	0	·	·	·
CCS(=O)(=O)C1=NN2C(=N)/C(=C\c3ccc(OC(=O)c4ccco4)c(Br)c3)C(=O)N=C2S1	·	·	·	21	·	·	·	·
COc1ccc(C)cc1-n1c(C)cc(C=O)c1C	i	3	-5	0	2	·	·	·
CC(C)(C)OC(=O)Nc1ccccc1-n1nnnc1C(C(=O)c1ccc(F)cc1)N1CCN(c2ccccn2)CC1 (stereo not drawn)	i	·	6	·	2	·	·	·
COc1cc(/C=C/C(=O)OCC(=O)N2CCC(C)CC2)ccc1O	i	0	4	-3	6	·	·	·
Cc1cc(C)cc(N(C(=O)Cc2cccs2)C(C(=O)NC2CCCC2)c2ccc(C)o2)c1 (stereo not drawn)	i	-2	4	1	-2	·	·	·
COCCCn1c(=O)/c(=C/c2ccccc2OC(F)F)s/c1=C(\C#N)C(=O)NCCOC	i	84*	33	·	13	24	47*	-1
O=C1NC[C@H](CCCCN2CCN(CC3CCCCC3)C(=O)C2=O)N(CCc2ccccc2)C1=O	i	·	-3	·	-1	·	·	·
CCOC(=O)c1c(NC(=O)c2cc(-c3ccc(O)cc3)on2)sc(C(C)=O)c1C	i	171*	10	2	154*	-14	-32	-6
O=C(NC1CCCCC1)NC1CC2CCCC(C1)N2C1CCCC1 (stereo not drawn)	i	73*	-2	-1	0	-3	-27	-8
O=C(Nc1ccccc1Cl)c1cc(C2CCCCN2C(=O)CCCc2ccccc2)on1 (stereo not drawn)	i	5	-1	·	1	·	·	·
O=C(N/N=C/c1ccccc1)c1ccc(CN2C(=O)c3cccc4cccc2c34)cc1	i	+	8	-5	-7	199*	-12	-1
CCC(NS(=O)(=O)c1ccc(C)cc1)C(=O)N1CCOCCOCCOCCOCC1 (stereo not drawn)	i	-2	1	-1	3	·	·	·
Nc1ccc2c(c1)C(=NO)c1cc([N+](=O)[O-])ccc1-2	?	44*	18	·	52*	12	-3	7
COc1ccc(C(C(=O)NCCC(C)C)N(CCN2CCOCC2)C(=O)Cn2nnc3ccccc32)c(OC)c1 (stereo not drawn)	i	-1	-13	0	0	·	·	·
CSc1nc2nccc(-c3ccc(Cl)cc3)n2n1	i	83*	12	3	-7	36	66*	-10
O=C(c1ccccc1)c1ccc(N2CCN(C(=O)c3ccc(F)cc3F)CC2)c(F)c1	i	-1	-4	·	0	·	·	·
Cn1c(SCc2cccc(F)c2)nnc1-c1ccncc1	i	8	2	6	1	·	·	·
